Active and inactive are the calls of the source. The calls are words filed in the database; no cut-off is given here.

Test [1] deals with Myosin light chain kinase, smooth muscle (Homo sapiens, UniProt Q15746). As to the kind of experiment: Competitive inhibition of MLCK by Lineweaver-Burk plot analysis. In a few lines: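 Double-reciprocal (1/V vs 1/[ATP]) kinetics using the HTRF phosphorylation read-out with Ca2+/calmodulin. Conditions: 375 nM STK1 peptide substrate, ATP at 80, 110 and 140 µM, inhibitor at 0, 1, 5 and 10 µM. Reaction velocities plotted to determine the mode of inhibition.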
Chain of Myosin light chain kinase, smooth muscle (Q15746 whole entry): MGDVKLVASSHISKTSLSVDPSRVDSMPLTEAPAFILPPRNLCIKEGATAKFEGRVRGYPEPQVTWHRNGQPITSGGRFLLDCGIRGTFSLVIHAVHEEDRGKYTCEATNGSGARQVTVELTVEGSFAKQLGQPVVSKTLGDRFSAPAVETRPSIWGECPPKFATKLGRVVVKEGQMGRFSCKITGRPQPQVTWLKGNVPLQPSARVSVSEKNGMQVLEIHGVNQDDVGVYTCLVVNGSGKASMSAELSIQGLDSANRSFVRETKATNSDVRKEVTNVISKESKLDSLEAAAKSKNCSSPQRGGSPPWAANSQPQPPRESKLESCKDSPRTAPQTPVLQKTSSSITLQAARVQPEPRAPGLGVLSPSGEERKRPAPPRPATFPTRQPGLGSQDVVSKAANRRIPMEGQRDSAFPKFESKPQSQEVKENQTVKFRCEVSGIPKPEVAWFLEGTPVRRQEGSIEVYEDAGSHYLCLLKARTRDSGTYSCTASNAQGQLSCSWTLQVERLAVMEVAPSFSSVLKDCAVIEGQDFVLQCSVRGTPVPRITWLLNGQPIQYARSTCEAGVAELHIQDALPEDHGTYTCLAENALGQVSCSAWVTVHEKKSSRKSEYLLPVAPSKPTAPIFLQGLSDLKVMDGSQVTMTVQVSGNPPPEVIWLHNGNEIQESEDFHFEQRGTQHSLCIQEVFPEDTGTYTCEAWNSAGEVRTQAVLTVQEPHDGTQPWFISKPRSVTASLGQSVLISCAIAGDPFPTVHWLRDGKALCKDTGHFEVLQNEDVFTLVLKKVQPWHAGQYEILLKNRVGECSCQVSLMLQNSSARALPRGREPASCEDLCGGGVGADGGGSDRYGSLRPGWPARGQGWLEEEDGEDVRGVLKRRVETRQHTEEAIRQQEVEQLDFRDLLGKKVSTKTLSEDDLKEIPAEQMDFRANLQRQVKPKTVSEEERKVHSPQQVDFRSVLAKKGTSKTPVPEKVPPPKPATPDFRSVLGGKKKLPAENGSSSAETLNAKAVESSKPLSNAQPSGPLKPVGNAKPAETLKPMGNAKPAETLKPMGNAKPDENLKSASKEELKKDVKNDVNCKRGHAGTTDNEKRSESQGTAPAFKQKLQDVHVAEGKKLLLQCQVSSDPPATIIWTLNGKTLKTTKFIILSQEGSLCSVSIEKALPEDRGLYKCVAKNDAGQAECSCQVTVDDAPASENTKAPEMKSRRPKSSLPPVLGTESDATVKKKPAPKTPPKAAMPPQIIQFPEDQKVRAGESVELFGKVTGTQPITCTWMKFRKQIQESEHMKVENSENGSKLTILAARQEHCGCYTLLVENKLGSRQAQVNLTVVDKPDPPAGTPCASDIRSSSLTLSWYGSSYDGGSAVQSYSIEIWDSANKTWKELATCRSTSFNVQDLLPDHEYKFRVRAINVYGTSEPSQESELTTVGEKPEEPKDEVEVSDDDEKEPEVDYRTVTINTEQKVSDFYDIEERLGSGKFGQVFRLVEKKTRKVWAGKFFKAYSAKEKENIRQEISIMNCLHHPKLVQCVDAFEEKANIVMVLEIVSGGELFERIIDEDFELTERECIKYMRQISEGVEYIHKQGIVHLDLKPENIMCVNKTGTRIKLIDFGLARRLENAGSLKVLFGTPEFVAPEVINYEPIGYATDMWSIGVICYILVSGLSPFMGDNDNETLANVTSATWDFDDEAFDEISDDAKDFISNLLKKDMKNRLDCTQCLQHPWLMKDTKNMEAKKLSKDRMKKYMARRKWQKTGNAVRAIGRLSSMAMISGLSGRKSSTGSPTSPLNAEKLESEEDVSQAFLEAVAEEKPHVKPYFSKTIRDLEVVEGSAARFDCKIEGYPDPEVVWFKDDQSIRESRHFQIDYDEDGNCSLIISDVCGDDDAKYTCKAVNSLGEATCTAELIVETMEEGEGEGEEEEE

The nature of test [2]: Growth inhibition of human NCI-H3122 cells assessed as ATP level after 96 hrs by CellTiter-Glo assay. Format: functional. The conditions noted are these: NCI-H3122, 96 h. (ATP-based viability assays read luminescence as a measure of living cells.)
The nature of test [3]: Growth inhibition of human NCI-H322 cells assessed as ATP level after 96 hrs by CellTiter-Glo assay. Format: functional. The conditions noted are these: NCI-H322, 96 h.
For test [4], the system named is Epidermal growth factor receptor (Homo sapiens), P00533 [T790M]. As to the kind of experiment: Inhibition of EGFR T790M mutant activation expressed in human drug-resistant H1975 cells. It is filed as cell-based.
Chain of Epidermal growth factor receptor (Homo sapiens), P00533 [T790M] (P00533 whole entry T790M): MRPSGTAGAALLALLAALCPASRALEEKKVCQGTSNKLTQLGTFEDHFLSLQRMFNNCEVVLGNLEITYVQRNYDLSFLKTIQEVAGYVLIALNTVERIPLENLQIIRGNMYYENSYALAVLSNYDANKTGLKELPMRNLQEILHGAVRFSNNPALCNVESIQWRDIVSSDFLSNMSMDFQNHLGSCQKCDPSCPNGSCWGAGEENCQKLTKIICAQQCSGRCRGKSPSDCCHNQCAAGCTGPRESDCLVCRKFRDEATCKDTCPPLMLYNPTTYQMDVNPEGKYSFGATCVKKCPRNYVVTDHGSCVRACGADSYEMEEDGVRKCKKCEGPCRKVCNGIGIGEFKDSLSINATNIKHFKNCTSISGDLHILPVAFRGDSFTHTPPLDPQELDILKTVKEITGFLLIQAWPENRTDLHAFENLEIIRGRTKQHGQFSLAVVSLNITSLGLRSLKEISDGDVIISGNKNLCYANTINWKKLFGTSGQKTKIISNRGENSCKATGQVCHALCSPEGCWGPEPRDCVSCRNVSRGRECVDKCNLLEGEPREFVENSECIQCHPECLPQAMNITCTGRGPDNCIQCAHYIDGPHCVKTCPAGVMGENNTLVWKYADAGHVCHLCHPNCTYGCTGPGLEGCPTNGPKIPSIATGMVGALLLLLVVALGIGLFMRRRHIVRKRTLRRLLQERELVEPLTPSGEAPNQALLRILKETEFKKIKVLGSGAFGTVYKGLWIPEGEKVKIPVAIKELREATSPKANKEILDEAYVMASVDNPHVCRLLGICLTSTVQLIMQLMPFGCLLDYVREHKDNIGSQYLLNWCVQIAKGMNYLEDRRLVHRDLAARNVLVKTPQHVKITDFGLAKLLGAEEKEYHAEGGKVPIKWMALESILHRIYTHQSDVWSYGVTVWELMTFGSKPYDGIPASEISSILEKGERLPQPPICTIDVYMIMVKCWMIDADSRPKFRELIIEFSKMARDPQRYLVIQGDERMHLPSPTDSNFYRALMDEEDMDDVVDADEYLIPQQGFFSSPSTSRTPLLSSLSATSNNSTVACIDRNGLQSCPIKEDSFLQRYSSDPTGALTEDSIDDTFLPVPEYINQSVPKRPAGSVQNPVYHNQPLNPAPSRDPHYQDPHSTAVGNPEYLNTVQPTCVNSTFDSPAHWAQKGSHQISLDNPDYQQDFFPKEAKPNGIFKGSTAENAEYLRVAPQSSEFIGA
A short description of test [5]: Growth inhibition of human H23 cells assessed as ATP level after 96 hrs by CellTiter-Glo assay. Format: functional. Conditions: NCI-H23, 96 h. Summed up: (§1)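 NSCLC lines maintained as in earlier work and authenticated by mutational analysis and SNP arrays. Cells were plated in 384-well format and allowed 24 h before compound addition as 10 threefold serial dilutions (DMSO stocks). After 96 h, viability was read as cellular ATP by CellTiter-Glo. GI50 was fitted with an R package.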

A further test has as its system NCI-H2347. As to the kind of experiment: Growth inhibition of human NCI-H2347 cells assessed as ATP level after 96 hrs by CellTiter-Glo assay. Format: functional. Conditions: NCI-H2347, 96 h.
A further test deals with NCI-H1755. The experiment in a line: Growth inhibition of human NCI-H1755 cells assessed as ATP level after 96 hrs by CellTiter-Glo assay. It is filed as functional. The conditions noted are these: NCI-H1755, 96 h. In a few lines:
as §1

In another test the test system is NCI-H1993. As to the kind of experiment: Growth inhibition of human NCI-H1993 cells assessed as ATP level after 96 hrs by CellTiter-Glo assay. Format: functional. Conditions: NCI-H1993, 96 h.
The test system of a further test is NCI-H522. As to the kind of experiment: Growth inhibition of human NCI-H522 cells assessed as ATP level after 96 hrs by CellTiter-Glo assay. The conditions noted are these: NCI-H522, 96 h. Format: functional.
Test [6] is described as follows: Growth inhibition of human HCC1171 cells assessed as ATP level after 96 hrs by CellTiter-Glo assay. It is filed as functional. Conditions: HCC1171, 96 h. Summed up:
as §1

Another test deals with NCI-H1770. As to the kind of experiment: Growth inhibition of human NCI-H1770 cells assessed as ATP level after 96 hrs by CellTiter-Glo assay. Format: functional. Conditions: NCI-H1770, 96 h. In a few lines: as §1
A short description of test [7]: Growth inhibition of human NCI-H2077 cells assessed as ATP level after 96 hrs by CellTiter-Glo assay. It is filed as functional. The conditions noted are these: NCI-H2077, 96 h.
For the next test, the system named is NCI-H2009. As to the kind of experiment: Growth inhibition of human NCI-H2009 cells assessed as ATP level after 96 hrs by CellTiter-Glo assay. It is filed as functional. Conditions: NCI-H2009, 96 h.
A further test concerns NCI-H1838. As to the kind of experiment: Growth inhibition of human NCI-H1838 cells assessed as ATP level after 96 hrs by CellTiter-Glo assay. It is filed as functional. The conditions noted are these: NCI-H1838, 96 h. In a few lines:
(§2)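 NSCLC lines maintained as previously described, authenticated by mutational analysis and SNP arrays. Cells seeded and incubated 24 h, then given compound (DMSO stocks) as 10 threefold serial dilutions. Viability read after 96 h as cellular ATP content (CellTiter-Glo). GI50 derived by curve fitting of half-maximal inhibition.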

Test [8] is described as follows: Growth inhibition of human NCI-H2887 cells assessed as ATP level after 96 hrs by CellTiter-Glo assay. It is filed as functional. The conditions noted are these: NCI-H2887, 96 h.
In another test the test system is NCI-H1395. The experiment in a line: Growth inhibition of human NCI-H1395 cells assessed as ATP level after 96 hrs by CellTiter-Glo assay. Format: functional. Conditions: NCI-H1395, 96 h. In a few lines: as §1
The next test relates to PC-9. As to the kind of experiment: Growth inhibition of human PC9 cells assessed as ATP level after 96 hrs by CellTiter-Glo assay. Format: functional. The conditions noted are these: PC-9, 96 h.
A short description of test [9]: Growth inhibition of human NCI-H1819 cells assessed as ATP level after 96 hrs by CellTiter-Glo assay. It is filed as functional. The conditions noted are these: NCI-H1819, 96 h. Summed up: as §2
The nature of test [10]: Growth inhibition of human NCI-H1915 cells assessed as ATP level after 96 hrs by CellTiter-Glo assay. It is filed as functional. The conditions noted are these: NCI-H1915, 96 h. Summed up:
(§3)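 Human NSCLC cells, maintained as described previously and authenticated by mutational analysis and SNP arrays, were plated and incubated 24 h. Compounds were dissolved in DMSO and added as 10 threefold serial dilutions. Viability was read after 96 h as cellular ATP content by luminescence, and half-maximal inhibitory concentrations were fitted to give GI50.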

The nature of test [11]: Growth inhibition of human NCI-H1781 cells assessed as ATP level after 96 hrs by CellTiter-Glo assay. It is filed as functional. Conditions: NCI-H1781, 96 h. In a few lines:
as §1

The nature of test [12]: Growth inhibition of human HCC515 cells assessed as ATP level after 96 hrs by CellTiter-Glo assay. Conditions: HCC515, 96 h. It is filed as functional. Summed up:
as §1

The next test concerns NCI-H2122. The experiment in a line: Growth inhibition of human NCI-H2122 cells assessed as ATP level after 96 hrs by CellTiter-Glo assay. It is filed as functional. The conditions noted are these: NCI-H2122, 96 h.
Test [13] is described as follows: Growth inhibition of human HCC461 cells assessed as ATP level after 96 hrs by CellTiter-Glo assay. Format: functional. The conditions noted are these: HCC461, 96 h. In a few lines: as §1
A short description of test [14]: Growth inhibition of human HCC1195 cells assessed as ATP level after 96 hrs by CellTiter-Glo assay. It is filed as functional. In a few lines: as §1
Another test has as its system NCI-H1650. As to the kind of experiment: Growth inhibition of human NCI-H1650 cells assessed as ATP level after 96 hrs by CellTiter-Glo assay. Format: functional. Conditions: NCI-H1650, 96 h. In a few lines: as §1
Test [15] can be described thus: Growth inhibition of human HCC2279 cells assessed as ATP level after 96 hrs by CellTiter-Glo assay. Format: functional. In a few lines: as §1
Test [16] is described as follows: Growth inhibition of human NCI-H2110 cells assessed as ATP level after 96 hrs by CellTiter-Glo assay. Format: functional. The conditions noted are these: NCI-H2110, 96 h.
The test system of a further test is LCLC-97TM1. The experiment in a line: Growth inhibition of human LCLC97TM1 cells assessed as ATP level after 96 hrs by CellTiter-Glo assay. It is filed as functional. The conditions noted are these: LCLC-97TM1, 96 h. In a few lines: as §1
The subject of another test is NCI-H596. The experiment in a line: Growth inhibition of human NCI-H596 cells assessed as ATP level after 96 hrs by CellTiter-Glo assay. It is filed as functional. Conditions: NCI-H596, 96 h.
The nature of test [17]: Growth inhibition of human HCC2429 cells assessed as ATP level after 96 hrs by CellTiter-Glo assay. Format: functional. The conditions noted are these: HCC2429, 96 h. Summed up:
as §1

The next test concerns A549. The experiment in a line: Growth inhibition of human A549 cells assessed as ATP level after 96 hrs by CellTiter-Glo assay. Format: functional. Conditions: A549, 96 h. Summed up:
as §1

Test [18] is described as follows: Growth inhibition of human NCI-H2172 cells assessed as ATP level after 96 hrs by CellTiter-Glo assay. Format: functional. Conditions: NCI-H2172, 96 h.
Test [19] is described as follows: Growth inhibition of human NCI-H1944 cells assessed as ATP level after 96 hrs by CellTiter-Glo assay. The conditions noted are these: NCI-H1944, 96 h. Format: functional. Summed up:
as §3

Test [20] is described as follows: Growth inhibition of human HCC1359 cells assessed as ATP level after 96 hrs by CellTiter-Glo assay. It is filed as functional. Summed up:
as §1

In the case of `CN1CCN(CCC(=O)Nc2ccc3c(C#N)cnc(Nc4cccc(Br)c4)c3c2)CC1`, in test [1], the inhibition entry was “Active”.
Usually GI50 stands for the concentration giving 50% growth inhibition. As to `CN(C)C/C=C/C(=O)Nc1ccc2c(C#N)cnc(Nc3cccc(Br)c3)c2c1`, the GI50 in test [2] was found to be 16.6 µM; in [3], 24.8 µM; in test [5], 29.9 µM; with NCI-H2347, 22.9 µM; in the test with NCI-H1755, 9.89 µM; in the test with NCI-H1993 it was 12.9 µM. Also, the GI50 came out at 17.2 µM in the test with NCI-H522; 17.4 µM in test [6]; 9.02 µM with NCI-H1770; 13.2 µM in test [7]; 26.3 µM in the test on NCI-H2009; 18.2 µM in the test with NCI-H1838. Further, the GI50 in [8] was 15.5 µM; in the test on NCI-H1395, 31.3 µM; in the test with PC-9, 4.68 µM; in test [9] it was 7.59 µM; in test [10], 18.2 µM; in [11], 10.1 µM. Further, the GI50 stood at 20.4 µM in test [12]; 18.8 µM in the test on NCI-H2122; 16 µM in test [13]; 17.6 µM in [14]; 15.7 µM in the test with NCI-H1650; 10.6 µM in test [15]. The GI50 in [16] came to 13.2 µM; with LCLC-97TM1, 19.5 µM; with NCI-H596 it was 19.5 µM; in test [17], 19.5 µM; in the test on A549, 40 µM; in [18], 17.4 µM. For the same compound, the GI50 in test [19] is 33.9 µM; in test [20], 18.6 µM. Also, in test [4], the inhibition entry is “Active”.

Source of the values: ChEMBL document CHEMBL1641579, “Synthesis and biological evaluation of 7-substituted-1-(3-bromophenylamino)isoquinoline-4-carbonitriles as inhibitors of myosin light chain kinase and epidermal growth factor receptor” (Bioorg Med Chem, 2011).
